Compound activity deposited in PubChem by Broad Institute.
Env fusion inh – inhibitors of HIV Env-mediated cell fusion. HeLa-JRFL Env/CEM21 cell fusion, luciferase. inhibition, % at 12.3 µM. 360,000 tested, 1.1% active. AID 651610;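 active means mean replicate inhibition score of at least 50 and every replicate individually at or above 50; inconclusive means only one of the two criteria met; inactive means mean below 50 and not all replicates reaching 50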;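 further: 0% = plate neutral controls and 100% = maraviroc near 300 nM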
PGC1a acetyl inh – modulators of PGC1a acetylation. U2OS PGC1a acetylation, AlphaScreen anti-acetyl-lysine; with virally co-expressed GCN5 acetyltransferase. inhibition, % at 15.6 µM. 350,000 tested, 0.17% active;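 active means every replicate shows inhibition of at least 40%; inconclusive means mean inhibition at least 40% but some replicate below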;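 further: 0% = neutral control wells and 100% = positive control wells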
FN deposition inh – fibronectin deposition inhibition | AH1F fibroblasts, Alexa488-fibronectin deposition fluorescence, overnight | inhibition, % at 12.6 µM | 350,000 tested, 0.086% active | AID 743247;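 active means mean inhibition across replicates of 30% or more, regardless of how many single replicates reach that level; inconclusive means mean under 30% yet at least half of replicates reach 30%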;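 further: positive control wells lacked labelled fibronectin entirely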
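Material – AH1F fibroblast monolayer, labelled fibronectin deposition · Reagent – labelled fibronectin 24 nM · Timing – 1 h adhesion, overnight exposure · Measured by – fluorescence at 485 nm excitation, 525 nm emission · Read-out – inhibition of fibronectin deposition signal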
PAX8 inh HTS – PAX8 transcriptional activity inhibition; RMG-I TPO-luciferase reporter, SteadyGlo, 24 h; inhibition, % at 12.6 µM; 360,000 tested, 1.2% active;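 active means mean replicate inhibition at least 60% with every replicate also reaching 60%; inconclusive means only one of the two criteria is met; inactive means mean below 60% and not all replicates reaching 60%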;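 further: luciferase light reporting Pax8 driven TPO promoter activity; plate controls were median of neutral control wells for no effect and mitoxantrone controls for full effect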
EWS-Fli block – EWS/Fli transcriptional activity inhibition; 350,000 tested, 0.67% active; inhibition, % at 12.6 µM; A673 NR0B1-luciferase reporter, viability-normalised;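 active means mean inhibition of at least 50% after viability correction, with every replicate also passing that limit; inconclusive means mean reaches 50% but only one of two replicates passes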;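 further: firefly luciferase signal divided by Alamar Blue viability fluorescence both relative to DMSO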
FGF22 binding – shifts melting point of recombinant human FGF22 | Q9HCT0 | recombinant FGF22 thermal shift, SYPRO orange fluorescence; percent of sucrose octasulfate shift, DMSO zero | activity (Tm shift, normalised), % at 9.99 µM | 340,000 tested, 1.5% active;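 active means mean Tm shift, scaled 0 neutral to 100 positive control, at about 1.3% or above, every replicate too, limit read from the data; inconclusive means no clear call, values can overlap the other calls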
Target sequence (Q9HCT0 whole entry, looked up): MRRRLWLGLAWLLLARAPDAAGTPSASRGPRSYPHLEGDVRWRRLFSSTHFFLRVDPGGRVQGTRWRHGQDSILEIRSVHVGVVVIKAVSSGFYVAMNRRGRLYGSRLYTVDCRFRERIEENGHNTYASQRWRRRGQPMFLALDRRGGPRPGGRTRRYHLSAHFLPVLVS
DNA binding – binds DNA displacing acridine orange. shares compounds with EWS-Fli block. 640 tested, 2% active. AID 720586. salmon sperm DNA acridine orange fluorescence polarization. AC35, µM (titrated, usually from 68 µM), inactives show top-dose activity change, negative = DNA binding;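 active means fitted curve reaches a 35% signal fall AC35 below twice the sample's top valid tested dose, actives reach about 48 µM in these data; inactive means the rest, including activity in the rising direction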;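 further: lower polarization ratio signals compound binding to DNA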
Numbers without * were called inactive; ? = inconclusive; nt = not tested or not shown; ! = a repeat was not active; [ ] = dose if it differs, or a comment. Shown are actives, neighbours in structure and some others; about 3.1% of the full set was active somewhere.

SMILES	Env fusion inh	PGC1a acetyl inh	FN deposition inh	PAX8 inh HTS	EWS-Fli block	FGF22 binding	DNA binding
C[C@H](CO)N1C[C@H](C)[C@H](CN(C)Cc2ccccn2)Oc2ncc(C#C[C@@H](C)O)cc2C1=O	-27[16.7 µM]	-19	nt	nt	-8	0	nt
CCOC(=O)Nc1c(Cl)[nH]c(=O)n(C)c1=O	-6	nt	-3	4	10	0	nt
Nc1ccc(Oc2ccccc2-c2ccccc2)cc1	37	-10	0	23	63*	0	-4%
Cc1cc(C)cc(OCC(=O)OCC(=O)Nc2cc(S(=O)(=O)N3CCOCC3)ccc2C)c1	4	4	1	-1	66*	0	-12%
C[C@H]1CN([C@@H](C)CO)C(=O)c2cc(NC(=O)C3CCCCC3)ccc2O[C@H]1CN(C)Cc1ccc(C(=O)Nc2ccccc2N)cc1	-26[16.7 µM]	-6	nt	nt	52*	0	-7%
C[C@@H]1CN([C@@H](C)CO)S(=O)(=O)c2ccc(C#CC(C)(C)O)cc2O[C@H]1CN(C)Cc1ccc(-c2ccccc2)cc1	?	9	6	nt	75*	-1	-3%
Nc1ncn([C@@H]2O[C@H](CO)[C@@H](O)[C@H]2O)c(=O)n1	-385	-2	0	21	62*	0	8%
O=C1C(=O)N(CCS(=O)(=O)c2ccccc2)c2ccc(Cl)cc21	0	nt	6	20	57*	0	-9%
C[C@@H]1CN([C@H](C)CO)C(=O)c2cc(C#CC(C)(C)O)cnc2O[C@H]1CN(C)C(=O)CN(C)C	-13[16.7 µM]	3	nt	nt	-1	0	nt
CNC[C@H]1Oc2ccc(NC(=O)CCCN(C)C)cc2C(=O)N([C@H](C)CO)C[C@@H]1C	0[16.7 µM]	6	5	-12	-6	nt	nt
CCC1=Nc2cc(C(=O)NCC3CCCO3)ccc2Sc2ccc(Br)cc21 (stereo unspecified)	-22	7	0	29	55*	0	-22%
C[C@@H]1CN([C@@H](C)CO)C(=O)c2cccc(NS(=O)(=O)c3ccccc3)c2O[C@H]1CN(C)S(=O)(=O)c1cccs1	-25[16.7 µM]	1	nt	nt	-8	-1	nt
C[C@H]1CN([C@@H](C)CO)C(=O)Cc2cc(NC(=O)Nc3ccc(C(F)(F)F)cc3)ccc2O[C@H]1CN(C)Cc1ccc(Cl)c(Cl)c1	31[16.7 µM]	-8	20	49	6	0	nt
Cc1ccc(S(=O)(=O)Nc2ccc3c(c2)CC(=O)N([C@@H](C)CO)C[C@@H](C)[C@@H](CN(C)C(=O)Nc2ccc(C(F)(F)F)cc2)O3)cc1	16[16.7 µM]	-9	nt	2	15	-1	nt
Cc1ccc(/C=N/Nc2ccnc3cc(Cl)ccc23)c(C)c1	21	nt	12	11	76*	0	-8%
CC(=O)c1c(C)[nH]c(C(=O)COC(=O)COc2ccccc2)c1C	nt	9	1	-11	-1	0	nt
Cc1ccc(C23CC4CC(CC(C(=O)NC(C)C)(C4)C2)C3)cc1	-16	nt	1	2	9	0	nt
O=C(Cc1nnc(NC(=O)c2ccccc2)s1)N/N=C/c1cccc(O)c1	-36	nt	2	-23	0	0	nt
CC(C)(C)C(=O)Cn1ncc(Cl)c(Cl)c1=O	-173	nt	9	57	75*	0	-4%
CCc1ccc(N2C=C(C(=O)OC)C(c3ccc(OC)cc3)C(C#N)=C2N)cc1 (stereo unspecified)	30	nt	-3	3	54*	0	-8%
COc1cccc(Sc2ccccc2/C=N/NC(N)=O)c1	-46	-10	10	32	54*	0	-14%
Cc1ccc(S(=O)(=O)N(C)C[C@@H]2Oc3ccc(NC(=O)CCCCCC(=O)Nc4ccccc4N)cc3CC(=O)N([C@@H](C)CO)C[C@@H]2C)cc1	24[16.7 µM]	-9	nt	20	56*	0	-3%[56 µM]
C[C@@H]1CCCCO[C@@H](CN(C)Cc2ccc(C(F)(F)F)cc2)[C@@H](C)CN([C@H](C)CO)C(=O)c2cc(NC(=O)Nc3ccc4c(c3)OCO4)ccc2O1	-15[16.7 µM]	18	nt	-6	-8	0	nt
N#C[C@H]1N[C@H](CO)[C@H]1c1ccc(C#Cc2ccccc2F)cc1	nt	-16	8	-30	53*	0	4%
CCOc1ccc(/C=C2\CCc3ccccc3C2=O)cc1	5	nt	5	-24	70*	0	-7%
SMILES	Env fusion inh	PGC1a acetyl inh	FN deposition inh	PAX8 inh HTS	EWS-Fli block	FGF22 binding	DNA binding
COc1ccc(-c2sc3ccccc3c2-c2ccc(OCCN3CCCCC3)cc2)cc1	40	9	15	-20	59*	-1	-4%
Cc1ccc(S(=O)(=O)Nc2ccc3c(c2)CC(=O)N([C@H](C)CO)C[C@H](C)[C@@H](CN(C)C(=O)NC(C)C)O3)cc1	nt	6	nt	-8	4	0	nt
O=C(Nc1cccc(F)c1)N1CCCCN2[C@H](CO)[C@@H](c3ccc(C#CC4CC4)cc3)[C@@H]2C1	nt	-5	nt	?	6	0	nt
O=C(N[C@@H]1CC[C@@H](CCn2cc(-c3ccccn3)nn2)O[C@@H]1CO)c1ccncc1	-21[16.7 µM]	6	-6	-14	-5	0	nt
N#C[C@H]1[C@@H](c2ccccc2C2=CCCCC2)[C@H](CO)N1S(=O)(=O)c1ccccc1	nt	10	-4	-6	6	0	nt
COc1ccc(C=C2CCc3ccccc3C2=O)cc1	12	nt	2	-96	70*	0	2%
C[C@H](CO)N1C[C@H](C)[C@H](CN(C)Cc2ccc(C(F)(F)F)cc2)Oc2c(NS(=O)(=O)c3ccc(Cl)cc3)cccc2C1=O	-51[16.7 µM]	-3	6	nt	60*	0	10%
O=C(NC1CCCC1)C(c1ccccc1)n1c(CSCCOc2ccccc2)nc2ccccc21 (stereo unspecified)	?	nt	-2	-11	60*	0	2%
COc1ccccc1C#Cc1ccc([C@@H]2[C@H]3CN(C(=O)C4CCC4)CCCCN3[C@H]2CO)cc1	nt	-15	1	7	17	-1	nt
